Measured values taken from article PMC4475445 (Journal of immunology (Baltimore, Md. : 1950), 2015).

Key:
BMMΦ [1] = assay: TLR-dependent cytokine secretion; assay type: cell-based, mouse; details: 30 min pretreatment, then LPS or CpG 16 h; wild-type and Btk-/-Tec-/- BMMΦ
BMMΦ [2] = assay: Apoptosis assay; assay type: cell-based; details: wild-type and Btk-/-Tec-/- BMMΦ, several doses, Figure S2D
Method in brief: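 Bone marrow was flushed from femurs and tibias of 6–15-week-old mice, red cells were lysed, and the cells were filtered and plated at 7.5 × 10^5 cells/ml. Cells were grown in DMEM with 10% heat-inactivated FBS, 10 mM Hepes and 10% CMG 12-14 conditioned medium as the M-CSF source, and re-plated on day 5. Apoptosis was scored by annexin V/7-AAD staining and flow cytometry.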

Tec kinases = assay: Kinase selectivity panel; assay type: biochemical; details: 1μM test concentration, 10 μM 33P-ATP; Supplemental Table 2
Method in brief: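 Test compound was dissolved in DMSO and tested at 1 μM final. Each kinase was added to fresh substrate with cofactors in reaction buffer and preincubated 30 min at room temperature. Reactions were started with 10 μM 33P-ATP and ran 2 hr at room temperature. After termination, unreacted phosphate was washed off with 0.1% phosphoric acid and bound label was read by P81 filtration. Run in duplicate; 10 μM staurosporine positive control.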

ITK = biological target: T1, ITK (Homo sapiens, UniProt Q08881); assay: HotSpot radioisotope kinase assay; assay type: biochemical
T1 sequence (Q08881 1-620): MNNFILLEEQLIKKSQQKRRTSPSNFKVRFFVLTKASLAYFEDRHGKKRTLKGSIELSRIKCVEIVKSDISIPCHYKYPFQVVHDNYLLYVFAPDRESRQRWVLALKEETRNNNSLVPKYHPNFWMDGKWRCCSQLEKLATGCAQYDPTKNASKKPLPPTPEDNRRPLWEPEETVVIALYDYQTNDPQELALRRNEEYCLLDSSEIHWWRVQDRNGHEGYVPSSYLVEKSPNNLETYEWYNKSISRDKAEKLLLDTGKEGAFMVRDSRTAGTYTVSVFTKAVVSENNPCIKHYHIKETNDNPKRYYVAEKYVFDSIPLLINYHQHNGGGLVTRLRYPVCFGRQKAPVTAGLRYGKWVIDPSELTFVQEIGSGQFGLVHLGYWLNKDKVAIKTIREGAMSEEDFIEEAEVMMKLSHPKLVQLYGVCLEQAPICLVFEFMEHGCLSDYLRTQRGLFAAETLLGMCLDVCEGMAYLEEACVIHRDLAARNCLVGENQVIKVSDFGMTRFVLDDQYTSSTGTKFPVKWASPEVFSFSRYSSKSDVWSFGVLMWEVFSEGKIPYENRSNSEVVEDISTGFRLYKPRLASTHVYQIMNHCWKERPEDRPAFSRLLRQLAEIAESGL
Method in brief: (§1)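 Radiometric HotSpot assay with P81 filter capture. Kinase was added to freshly prepared substrate with cofactors and preincubated 30 min at room temperature, then started with 33P-ATP, with ATP at Km or 10× Km. Reactions ran 2 hr at room temperature; unreacted phosphate was washed off with 0.1% phosphoric acid. Test compound: 10 doses, […] serial dilution from 10 μM. Duplicates; staurosporine positive control.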

Btk = Btk (Homo sapiens, UniProt Q06187); assay: HotSpot radioisotope kinase assay; assay type: biochemical
Btk, sequence (Q06187 whole entry): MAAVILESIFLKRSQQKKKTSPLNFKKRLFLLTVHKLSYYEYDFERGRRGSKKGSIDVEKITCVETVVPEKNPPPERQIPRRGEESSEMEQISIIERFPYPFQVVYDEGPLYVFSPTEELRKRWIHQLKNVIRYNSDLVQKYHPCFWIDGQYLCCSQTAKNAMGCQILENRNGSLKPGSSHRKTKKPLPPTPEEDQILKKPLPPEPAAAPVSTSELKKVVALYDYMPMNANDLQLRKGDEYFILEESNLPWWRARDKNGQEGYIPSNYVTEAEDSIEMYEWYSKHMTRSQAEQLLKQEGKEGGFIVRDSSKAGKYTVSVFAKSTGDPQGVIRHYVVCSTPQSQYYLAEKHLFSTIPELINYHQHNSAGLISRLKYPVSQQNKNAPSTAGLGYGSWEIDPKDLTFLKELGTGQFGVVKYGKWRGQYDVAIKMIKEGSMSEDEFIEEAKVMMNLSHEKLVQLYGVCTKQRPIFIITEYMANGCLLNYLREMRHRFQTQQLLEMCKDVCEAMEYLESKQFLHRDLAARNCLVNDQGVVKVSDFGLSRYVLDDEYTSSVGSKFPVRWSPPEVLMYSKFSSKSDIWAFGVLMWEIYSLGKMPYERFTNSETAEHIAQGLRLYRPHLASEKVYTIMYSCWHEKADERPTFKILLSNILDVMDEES
Method in brief: as §1

Bmx = biological target: T2, Bmx (Homo sapiens, UniProt P51813); assay: HotSpot radioisotope kinase assay; assay type: biochemical
T2 sequence (P51813 1-675): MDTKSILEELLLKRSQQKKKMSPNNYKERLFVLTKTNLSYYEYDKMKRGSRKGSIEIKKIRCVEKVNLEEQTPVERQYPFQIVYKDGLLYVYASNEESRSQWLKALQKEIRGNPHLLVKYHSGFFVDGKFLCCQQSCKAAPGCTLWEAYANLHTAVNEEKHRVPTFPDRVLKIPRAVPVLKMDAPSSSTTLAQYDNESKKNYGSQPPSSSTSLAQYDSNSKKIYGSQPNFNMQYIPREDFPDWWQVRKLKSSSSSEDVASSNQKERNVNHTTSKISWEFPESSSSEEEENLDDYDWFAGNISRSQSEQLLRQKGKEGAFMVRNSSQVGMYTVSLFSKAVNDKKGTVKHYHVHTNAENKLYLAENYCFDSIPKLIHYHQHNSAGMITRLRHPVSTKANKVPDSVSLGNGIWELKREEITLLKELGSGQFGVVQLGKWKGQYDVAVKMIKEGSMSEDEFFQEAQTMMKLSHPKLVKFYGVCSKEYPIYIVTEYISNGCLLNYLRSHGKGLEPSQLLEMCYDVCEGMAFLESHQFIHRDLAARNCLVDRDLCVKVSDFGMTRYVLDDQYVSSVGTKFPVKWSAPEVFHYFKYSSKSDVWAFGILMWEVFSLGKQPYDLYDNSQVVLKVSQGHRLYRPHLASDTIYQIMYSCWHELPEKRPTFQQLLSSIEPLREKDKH
Method in brief: as §1

Tec = biological target: T3, Tec (Homo sapiens, UniProt P42680); assay: HotSpot radioisotope kinase assay; assay type: biochemical
T3 sequence (P42680 1-631): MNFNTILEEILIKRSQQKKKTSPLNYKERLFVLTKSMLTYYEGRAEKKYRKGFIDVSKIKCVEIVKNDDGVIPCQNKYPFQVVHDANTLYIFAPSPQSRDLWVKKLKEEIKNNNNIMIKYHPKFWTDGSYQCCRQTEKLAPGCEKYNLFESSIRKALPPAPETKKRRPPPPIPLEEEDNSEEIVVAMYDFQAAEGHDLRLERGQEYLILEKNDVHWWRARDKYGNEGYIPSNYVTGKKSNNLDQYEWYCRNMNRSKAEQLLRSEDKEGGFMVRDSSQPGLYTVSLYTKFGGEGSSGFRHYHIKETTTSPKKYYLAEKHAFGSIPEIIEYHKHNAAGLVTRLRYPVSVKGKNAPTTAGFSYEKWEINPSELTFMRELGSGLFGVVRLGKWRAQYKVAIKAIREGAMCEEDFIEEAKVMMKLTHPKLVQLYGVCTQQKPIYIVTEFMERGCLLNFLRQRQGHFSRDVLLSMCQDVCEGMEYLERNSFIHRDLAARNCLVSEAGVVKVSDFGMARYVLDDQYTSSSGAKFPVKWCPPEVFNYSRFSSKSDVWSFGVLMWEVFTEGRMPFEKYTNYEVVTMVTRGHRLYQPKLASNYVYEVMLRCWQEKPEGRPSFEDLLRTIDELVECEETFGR
Method in brief: as §1

Structure (SMILES) | TLR-dependent secretion of IL6 (BMMΦ [1]) | TLR-dependent secretion of TNF (BMMΦ [1]) | Percentage of dead (7-AAD positive) or apoptotic (Annexin V positive) cells (BMMΦ [2]) | Kinase selectivity (Tec kinases) | IC50 (ITK) [nM] | IC50 (Btk) [nM] | IC50 (Bmx) [nM] | IC50 (Tec) [nM]
C=CC(=O)Nc1cccc(Nc2nc(Nc3ccc(OCCOC)cc3)ncc2F)c1 [CC-292] | decreased | decreased | did not alter | – | – | – | – | –
C=CC(=O)Nc1cccc(Nc2nc(Nc3ccc(OCCOC)c(F)c3)ncc2F)c1 [Compound1, N-(3-((5-fluoro-2-((3-fluoro-4-(2-methoxyethoxy)phenyl)amino)pyrimidin-4-yl)amino)phenyl)acrylamide] | – | – | – | highly selective for Tec kinases | 172 | 12.5 | 2.1 | 22
